Screening results: PubChem, several laboratories
Hits are enriched below; roughly 2% of the tested compounds scored in any of these assays.
CTSL1 counter: blocks F. hepatica cathepsin L1 in PFM18AAP counter-screen | recombinant F. hepatica cathepsin L1, Z-Leu-Arg-MCA fluorescence | inhibition, % at 5.96 µM | 0.49% of 300,000 active | AID 1906;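 active means inhibition above the mean of all tested compounds plus 3 SD, set per screening campaign, cut at about 17% in these data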;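 further: 0% = plate median of test compound wells and 100% = 1 µM Z-Phe-Ala-diazomethylketone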
GSTO1 inh: blocks human GSTO1 in RBBP9 counter-screen | P78417 | 1.1% of 300,000 active | inhibition, % at 5.96 µM | AID 1974 | recombinant GSTO1, activity-based probe fluorescence polarization;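 active means inhibition above the campaign mean inhibition plus 3 SD, cut at about 35% in these data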;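 further: 0% = GSTO1-1 with DMSO and 100% = wells lacking GSTO1-1 enzyme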
Target sequence (P78417 whole entry, looked up): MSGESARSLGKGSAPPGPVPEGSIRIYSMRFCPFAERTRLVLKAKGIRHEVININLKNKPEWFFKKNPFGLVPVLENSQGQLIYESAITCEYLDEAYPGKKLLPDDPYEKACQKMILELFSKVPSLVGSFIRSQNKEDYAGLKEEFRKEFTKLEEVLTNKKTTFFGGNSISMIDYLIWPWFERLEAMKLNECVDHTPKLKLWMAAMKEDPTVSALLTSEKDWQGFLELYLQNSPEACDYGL
PP5 primary: inhibitors of human protein phosphatase 5 (PP5) | purified PP5c, OMFP substrate fluorescence | 0.18% of 320,000 active | inhibition, % at 6.7 µM | P53041;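 active means inhibition above the campaign's mean inhibition across all tested compounds plus 3 SD, cut at about 9.5% in these data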;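 further: 0% = DMSO only and 100% = 100 µM cantharidin control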
Target sequence (P53041 whole entry, looked up): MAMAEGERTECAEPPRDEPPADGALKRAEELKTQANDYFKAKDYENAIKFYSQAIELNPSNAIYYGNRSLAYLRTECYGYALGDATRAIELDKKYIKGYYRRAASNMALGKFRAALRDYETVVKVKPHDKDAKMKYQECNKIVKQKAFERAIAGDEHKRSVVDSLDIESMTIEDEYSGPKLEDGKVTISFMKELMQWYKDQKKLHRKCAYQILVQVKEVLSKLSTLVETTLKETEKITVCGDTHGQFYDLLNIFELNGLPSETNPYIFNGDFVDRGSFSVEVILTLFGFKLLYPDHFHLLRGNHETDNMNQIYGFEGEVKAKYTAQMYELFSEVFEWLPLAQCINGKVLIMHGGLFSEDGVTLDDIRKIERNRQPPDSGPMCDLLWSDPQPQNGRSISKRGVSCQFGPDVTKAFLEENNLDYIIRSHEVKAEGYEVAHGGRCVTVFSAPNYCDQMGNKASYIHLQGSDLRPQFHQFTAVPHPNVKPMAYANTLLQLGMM
Apaf-1 inh: inhibitors of human Apaf-1 apoptosome; O14727; reconstituted apoptosome caspase-3 activity, DEVD-Rh110 fluorescence; inhibition, % at 20 µM; 0.71% of 330,000 active; active means inhibition of at least 40% at 20 µM;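 further: plate controls were DMSO wells for no effect and DEVD-CHO caspase inhibitor wells for full effect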
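Assay system – apoptosome proteins · Medium – Hepes buffer, pH 7.5 · Also added – cytochrome c with DEVD-Rh110 · Timing – 30 min compound preincubation, 50 min activation, room temperature · Detection – Rh110 fluorescence, excitation 480 nm, emission 540 nm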
UCH37 inh: human UCH37 deubiquitinating enzyme inhibition. purified proteasome/UCH37, Ub-AMC cleavage fluorescence. inhibition, % (test concentration not listed). 0.33% of 330,000 active. AID 588478;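 active means mean inhibition over replicate wells above about 20%, limit read from the data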;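 further: 0% = compound-free wells with enzyme and 100% = wells lacking proteasome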
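Material: human UCH37 enzyme supplied as purified proteasome complex / Amount: 0.15 nM proteasome as dispensed / Buffer or medium: pH 7.4 Tris-HCl (50 mM) with ovalbumin, ATP-MgCl2, DTT / Times: preincubation 30 min, reaction 25 min, room temperature / Technique: AMC fluorescence from Ub-AMC cleavage, excitation 355 nm, emission 460 nm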
PAD4 FP inh: blocks human protein arginine deiminase 4; Q9UM07; recombinant PAD4, RCA probe fluorescence polarization; inhibition, % at 6.36 µM; 0.41% of 330,000 active; AID 485272;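 active means percent inhibition above a cutoff equal to the mean of all tested compounds plus 3 SD, cut at about 15% in these data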;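 further: 0% = PAD4 with RCA probe and DMSO and 100% = probe without PAD4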
GSTO1 confirm: confirmation of human GSTO1 inhibitors. shares compounds with GSTO1 inh. recombinant GSTO1, probe fluorescence polarization. inhibition, % at 5.96 µM. 54% of 2,400 active;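 active means inhibition above the primary screen's cutoff, its mean inhibition plus 3 SD, cut at about 35% in these data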;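 further: loss of polarization as inhibitors block binding of rhodamine sulfonate ester activity probe; 0% = GSTO1 with DMSO and 100% = wells lacking GSTO1 enzyme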
PP5 inh confirm: PP5 (human) inhibition, confirmation | 22% of 460 active | inhibition, % at 6.7 µM | AID 2331 | Purified PP5, fluorogenic phosphatase substrate, fluorescence | shares compounds with PP5 primary; in the data active means inhibition above about 9.5%
PP1 counter 3x: PP1 phosphatase inhibition, counter-screen for PP5 inhibitors; shares compounds with PP5 primary; PP1 enzyme, fluorescent phosphatase substrate; inhibition, % at 6.7 µM; 4% of 460 active; in the data active means inhibition above about 16%
PAD4 confirm: PAD4 (human) inhibition, confirmed; shares compounds with PAD4 FP inh; recombinant PAD4, RCA probe fluorescence polarization; inhibition, % at 6.36 µM; 28% of 1,200 active; AID 488796;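 active means mean inhibition across replicates above the hit cutoff set by the earlier primary screen, cut at about 15% in these data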;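 further: inhibitors block active-site labeling by the probe so polarization falls; 0% = PAD4 with probe and DMSO and 100% = probe without PAD4 enzyme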
Apaf-1 inh conf: Apaf-1 inhibition, single-dose confirmed; shares compounds with Apaf-1 inh; reconstituted apoptosome, caspase-3 DEVD-Rh110 fluorescence; inhibition, % at 20 µM; 25% of 1,800 active; AID 504614;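 active means mean inhibition of at least 40% at 20 µM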;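 further: plate controls were DMSO wells for no effect and DEVD-CHO caspase inhibitor control wells for full effect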
Rh110 interf inh: interferes with Rh110 fluorescence, flagging false Apaf-1 inhibitors | shares compounds with Apaf-1 inh | Rh110 fluorescence interference, quenched caspase reaction | activation (fluorescence interference), % at 20 µM | 1,800 tested, under 10 active | AID 504615;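 active means signal rise of 40% or more at 20 µM, treated as a fluorescence artifact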
Fluor interf inh: shows fluorescence interference in the Apaf-1 inhibitor assay format. shares compounds with Apaf-1 inh. fluorescence interference counterscreen, Apaf-1 assay format. IC50, µM. 460 tested, under 10 active. AID 588538; call rule not given here
* hit, by the source's call; x = no result given.

SMILES	CTSL1 counter	GSTO1 inh	PP5 primary	Apaf-1 inh	UCH37 inh	PAD4 FP inh	GSTO1 confirm	PAD4 confirm	Apaf-1 inh conf	Rh110 interf inh	others
Oc1ccc(/C=N/Nc2cc(N3CCCC3)nc(N3CCCC3)n2)cc1O	0.1	46.5*	0.9	59.7*	x	1.1	78.9*	x	88.8*	2.8	Fluor interf inh=>100
Cc1ccc(C(=O)N/C(=C\c2ccc(-c3ccccc3[N+](=O)[O-])o2)C(=O)NCCCN(C)C)cc1	2.9	43.7*	5.4	55.8*	14.3	-11.0	7.2	x	46.4*	-4.4	Fluor interf inh=>100
O=C1C(NS(=O)(=O)c2ccc(Cl)cc2)=C(N2CCCCC2)C(=O)c2ccccc21	-4.4	47.7*	4.6	71.8*	11.8	-10.8	26.7	x	41.5*	6.6	Fluor interf inh=>100
CCC(C)Sc1ccc(-c2nc3cc(C)ccn3c2NC2CCCCC2)cc1 (configuration not stated)	x	x	x	28.0	-207.7	-19.2	x	x	x	x
CC(=O)Oc1ccc(/C=C2/C(=O)N(c3ccccc3)N=C2C)cc1	-3.9	51.5*	2.8	91.0*	x	54.0*	14.3	-0.2	11.8	-1.9
NC(=O)NN=Cc1cn(-c2ccccc2)nc1-c1cccnc1	x	x	x	x	0.3	x	x	x	x	x
Cc1ccc(NC(=O)COc2ccccc2)cc1Cl	3.6	0.6	2.3	7.6	-2.5	-3.2	x	x	x	x
COC(=O)CCC(=O)OC1(C)C(=O)C=C2C=C(C3CC3)N(CCc3ccccn3)C=C2C1=O (configuration not stated)	1.8	43.2*	11.3*	53.2*	6.7	10.1	17.4	x	37.7	4.4	PP5 inh confirm=41.9*;PP1 counter 3x=19.3*
Cc1ccc(-c2[nH]ncc2C=Nn2c(C)nc3ccccc3c2=O)cc1	x	x	x	x	0.0	x	x	x	x	x
CCOCCCNC1=C(Cl)C(=O)c2ccccc2C1=O	3.3	64.7*	2.8	47.9*	24.0*	-13.1	24.8	x	29.7	0.3
COC(=O)C1=C(C)N(CCCC(=O)O)C(=O)NC1c1cc2c(cc1[N+](=O)[O-])OCO2 (configuration not stated)	-8.5	-13.9	-0.5	0.7	3.0	-9.1	x	x	x	x
Nc1cc2nsnc2cc1Br	113.6*	92.4*	10.9*	98.2*	x	77.7*	90.6*	53.0*	99.1*	5.6	PP5 inh confirm=48.8*;PP1 counter 3x=1.4;Fluor interf inh=>100
COc1ccc2ccccc2c1C=NNC(=O)c1ccc(C)s1	x	x	x	x	-7.5	x	x	x	x	x
O=C(O)c1ccc(NC2=C(n3nnc4ccccc43)C(=O)c3ccccc3C2=O)cc1	33.7*	53.1*	-1.2	73.1*	x	17.4*	60.9*	3.4	75.6*	3.8	Fluor interf inh=>100
NC(=S)NN=Cc1cc([N+](=O)[O-])ccc1Cl	x	x	x	x	4.4	x	x	x	x	x
COC(=O)c1ccccc1NC(=O)CSc1nc(C)cc(C)n1	1.2	6.7	-1.0	-4.5	4.9	-3.0	x	x	x	x
COc1cc(/C=C2/C(=O)N(c3cccc(Br)c3)N=C2C)cc(OC)c1O	1.8	41.7*	3.6	82.2*	4.6	27.3*	6.1	0.5	17.7	-1.2
COc1cc(OC)c(OC)cc1C=NNC(=O)c1cccc(S(=O)(=O)N2CCOCC2)c1	x	x	x	x	10.1	x	x	x	x	x
O=C(NN=Cc1ccc[nH]1)c1c[nH]c2ccccc12	x	x	x	x	6.3	x	x	x	x	x
COc1ccc(/C=C2\SC(=O)N(CC(=O)NNC(=O)c3ccccc3O)C2=O)cc1	-2.0	8.0	1.3	3.7	-13.5	-8.6	x	x	x	x
CC1(C)OC2OC(C(=O)NN=Cc3ccccc3F)C3OC(C)(C)OC3C2O1 (configuration not stated)	x	x	x	x	-2.2	x	x	x	x	x
COc1ccc(N(C(=O)Cc2cccs2)C(C(=O)NC2CCCC2)c2ccncc2)cc1OC (configuration not stated)	-2.3	-0.7	-0.3	6.6	-0.1	-4.7	x	x	x	x
COc1ccccc1N(/N=C1\Sc2ccccc2C1=O)C(C)=O	30.4*	44.1*	3.0	82.6*	x	-15.2	75.0*	x	72.7*	3.8	Fluor interf inh=>100
O=c1[nH]c(Nc2ccc(F)cc2)cc2ccccc12	58.4*	66.7*	5.2	95.1*	-112.8	43.2*	43.6*	16.6*	91.5*	7.8	Fluor interf inh=>100
Cc1ccc(S(=O)(=O)N=C(N)Nc2nc(C)c3cc(C)ccc3n2)cc1	x	x	x	x	-18.1	x	x	x	x	x
SMILES	CTSL1 counter	GSTO1 inh	PP5 primary	Apaf-1 inh	UCH37 inh	PAD4 FP inh	GSTO1 confirm	PAD4 confirm	Apaf-1 inh conf	Rh110 interf inh	others
O=C(CC=NOCc1c(Cl)cccc1Cl)c1ccc(Cl)cc1	x	x	x	x	3.9	x	x	x	x	x
CC1=NN(c2ccc(C)cc2C)C(=O)C1C(c1ccccc1)C1C(=O)N(c2ccc(C)cc2C)N=C1C (configuration not stated)	-7.7	44.0*	-1.0	66.7*	0.1	12.9	9.2	x	30.2	4.7
CCOc1cc(/C=C2/C(=O)N(c3ccccc3)N=C2C)ccc1OC(=O)c1cccs1	-0.1	66.5*	1.1	69.4*	7.0	53.6*	3.8	2.4	33.2	4.2
CC(=NNC(N)=O)c1cccc(Cl)c1	x	x	x	x	0.0	x	x	x	x	x
O=c1cc(-c2cccc([N+](=O)[O-])c2)[nH][nH]1	0.8	37.9*	-3.0	67.8*	6.8	52.0*	9.5	-1.6	17.9	10.6
COc1ccc(CNC(=O)c2c(C)oc3c2C(=O)c2ccccc2C3=O)cc1	15.6	52.7*	2.3	67.2*	10.6	-6.6	35.4*	x	71.4*	12.0	Fluor interf inh=>100
O=C1C(NS(=O)(=O)c2cccs2)=C(N2CCN(c3cccc(C(F)(F)F)c3)CC2)C(=O)c2ccccc21	0.3	48.2*	4.4	47.5*	3.5	-9.0	13.7	x	25.7	10.1
C=CCSC(=Nn1cnc2ccccc2c1=O)N1CCCCC1	x	x	x	x	4.6	x	x	x	x	x
Cn1c(=O)c2cc(NCc3ccccc3)nnc2n(C)c1=O	56.6*	81.0*	2.7	93.8*	0.3	30.5*	15.5	2.5	7.1	0.5
COc1ccc(-c2c(-c3cc(OC)cc(OC)c3)sc3ccc(OC)cc23)cc1	x	x	x	3.5	0.5	4.8	x	x	x	x
CC(CC(=O)NCCCN1CCOCC1)=NNC(=O)COc1cccc2ccccc12	x	x	x	x	1.8	x	x	x	x	x
O=C1c2ccccc2C(=O)c2c1oc(C(F)(F)F)c2C(=O)c1ccccc1	25.7*	62.4*	2.5	78.6*	24.4*	1.5	71.0*	x	85.2*	1.3	Fluor interf inh=>100
